According to ChEMBL document CHEMBL4261490, “Exploring the links between peptoid antibacterial activity and toxicity” (Medchemcomm, 2017):
In brackets after ≈: the same amount, converted by molar mass. Square brackets hold non-standard residues; d marks the D form. Peptide text beside a SMILES is read from it. Nspe = C[C@H](NCC(=O)O)c1ccccc1; NhArg = N=C(N)NCCCCNCC(=O)O

How the values were obtained:
[1] = Selectivity index, ratio of ED50 for human HaCaT cells to MIC for Escherichia coli K-12 W3110 ATCC 27325; type: toxicity; settings: read-out: Selectivity Index
[2] = Selectivity index, ratio of ED50 for human HaCaT cells to MIC for Pseudomonas aeruginosa PAO1 ATCC 15692; type: toxicity; settings: read-out: Selectivity Index
[3] = Selectivity index, ratio of ED50 for human HaCaT cells to MIC for Staphylococcus aureus 3R7089 strain Oxford/ATCC 9144; type: toxicity; settings: read-out: Selectivity Index
[4] = Selectivity index, ratio of ED50 for human HaCaT cells to MIC for Staphylococcus epidermidis clinical isolate; type: toxicity; settings: read-out: Selectivity Index
[5] = Selectivity index, ratio of ED50 for human HepG2 cells to MIC for Escherichia coli K-12 W3110 ATCC 27325; type: toxicity; settings: read-out: Selectivity Index
[6] = Selectivity index, ratio of ED50 for human HepG2 cells to MIC for Pseudomonas aeruginosa PAO1 ATCC 15692; type: toxicity; settings: read-out: Selectivity Index
[7] = Selectivity index, ratio of ED50 for human HepG2 cells to MIC for Staphylococcus aureus 3R7089 strain Oxford/ATCC 9144; type: toxicity; settings: read-out: Selectivity Index
[8] = Selectivity index, ratio of ED50 for human HepG2 cells to MIC for Staphylococcus epidermidis clinical isolate; type: toxicity; settings: read-out: Selectivity Index
[9] = Cytotoxicity against human HaCaT cells assessed as reduction in cell viability pretreated for 1 hr followed by DMEM addition measured after 24 hrs by alamar blue assay; type: cell-based; settings: read-out: ED50
Summary of the method: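 HaCaT keratinocytes are grown in DMEM high glucose with 10% FBS and 1% P/S and seeded at 2x10^4 cells/well 24 h before treatment. Compound dilution series run 2–100 µM (5 mM DMSO stocks) in 50 µL for 1 h, then medium is added for 24 h at 37 °C, 5% CO2. alamarBlue is read after 1 h (Ex 540/Em 620). Triplicate, ≥2 occasions; ED50 from dose-response; amphotericin B positive control.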

[10] = Cytotoxicity against human HepG2 cells assessed as reduction in cell viability pretreated for 1 hr followed by DMEM addition measured after 24 hrs by alamar blue assay; type: cell-based; settings: read-out: ED50
Summary of the method: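 HepG2 cells are kept in DMEM high glucose with 10% heat-inactivated FBS and 1% P/S at 37 °C, 5% CO2, and seeded at 2x10^4 cells/well one day ahead. They are exposed to compounds (100 to 3 µM, from 5 mM DMSO stocks) in 50 µL for 1 h. Medium is then added and cells incubated 24 h. alamarBlue is read after 2 h (Ex 560/Em 600). Triplicate on ≥2 occasions; ED50 from dose-response; DMSO negative control.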

Pseudomonas aeruginosa = test: Antibacterial activity against Pseudomonas aeruginosa PAO1 ATCC 15692 incubated for 16 hrs under shaking condition; type: functional; settings: PAO1 ATCC 15692, 16 h
Summary of the method: (§1)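 Broth microdilution (Andrews method) in Iso-sensitest broth. Overnight cultures are adjusted to A650 0.07 (0.5 McFarland) and diluted ten-fold. Compounds come from 5 mM DMSO stocks, 2-fold serially diluted, final 2–100 μM in a 1:1 inoculum:compound mix. Incubation is 37 °C for 16 h with shaking. MIC is the lowest concentration giving complete growth inhibition, read by absorbance; triplicate.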

Staphylococcus aureus = test: Antibacterial activity against Staphylococcus aureus 3R7089 strain Oxford/ATCC 9144 incubated for 16 hrs under shaking condition; type: functional; settings: 3R7089 strain Oxford/ATCC 9144, 16 h; summary of the method: as §1

Row | SMILES | selectivity ratio [1] | selectivity ratio [2] | selectivity ratio [3] | selectivity ratio [4] | selectivity ratio [5] | selectivity ratio [6] | selectivity ratio [7] | selectivity ratio [8] | CC50 at 24 h [9] | CC50 at 24 h [10] | MIC (Pseudomonas aeruginosa) | MIC (Staphylococcus aureus)
1 | NCCCCNCC(=O)N(CC(=O)N(CC(=O)N(CCCCN)CC(=O)N(CC(=O)N(CC(=O)N(CCCCN)CC(=O)N(CC(=O)N(CC(N)=O)Cc1cccc(F)c1)Cc1cccc(F)c1)Cc1cccc(F)c1)Cc1cccc(F)c1)Cc1cccc(F)c1)Cc1cccc(F)c1 | 5 | 3 | 11 | 32 | 3 | 2 | 7 | 22 |  |  |  | 
2 | NCCCCNCC(=O)N(CC(=O)N(CC(=O)N(CCCCN)CC(=O)N(CC(=O)N(CC(=O)N(CCCCN)CC(=O)N(CC(=O)N(CC(N)=O)Cc1ccccc1)Cc1ccccc1)Cc1ccccc1)Cc1ccccc1)Cc1ccccc1)Cc1ccccc1 | 2 | 1 | 4 | 17 | 2 | 1 | 4 | 17 | > 100 µM | > 100 µM | > 100 µM | 
3 | NCCCCNCC(=O)N(CC(=O)N(CC(=O)N(CCCCN)CC(=O)N(CC(=O)N(CC(=O)N(CCCCN)CC(=O)N(CC(=O)N(CC(=O)N(CCCCN)CC(=O)N(CC(=O)N(CC(N)=O)Cc1cccc(F)c1)Cc1cccc(F)c1)Cc1cccc(F)c1)Cc1cccc(F)c1)Cc1cccc(F)c1)Cc1cccc(F)c1)Cc1cccc(F)c1)Cc1cccc(F)c1 | 1 | 1 | 4 | 8 | 1 | 1 | 3 | 6 |  |  |  | 
4 | C[C@@H](c1ccccc1)N(CC(N)=O)C(=O)CN(C(=O)CN(CCCCNC(=N)N)C(=O)CN(C(=O)CN(C(=O)CN(CCCCNC(=N)N)C(=O)CN(C(=O)CN(C(=O)CN(CCCCNC(=N)N)C(=O)CN(C(=O)CN(C(=O)CNCCCCNC(=N)N)[C@@H](C)c1ccccc1)[C@@H](C)c1ccccc1)[C@@H](C)c1ccccc1)[C@@H](C)c1ccccc1)[C@@H](C)c1ccccc1)[C@@H](C)c1ccccc1)[C@@H](C)c1ccccc1 (H-[NhArg][Nspe][Nspe][NhArg][Nspe][Nspe][NhArg][Nspe][Nspe][NhArg][Nspe][Nspe]-NH2) | 3 | 2 | 20 | 20 | 2 | 1 | 12 | 12 | 20 µM |  |  | 
5 | CC(c1ccccc1)N(CC(=O)N(CCN)CC(=O)N(CC(=O)N(CC(=O)N(CCN)CC(=O)N(CC(=O)N(CC(N)=O)[C@@H](C)c1ccccc1)[C@@H](C)c1ccccc1)C(C)c1ccccc1)[C@@H](C)c1ccccc1)C(=O)CN(C(=O)CNCCN)C(C)c1ccccc1 (single isomer, unassigned) | 4 | 1 | 50 | 8 | 4 | 1 | 50 | 8 | > 100 µM | > 100 µM | > 100 µM | 2 µM (≈ 2.57 µg/mL)
6 | C[C@H](c1ccccc1)N(CC(N)=O)C(=O)CN(C(=O)CN(CCCCN)C(=O)CN(C(=O)CN(C(=O)CN(CCCCN)C(=O)CN(C(=O)CN(C(=O)CNCCCCN)[C@H](C)c1ccccc1)[C@@H](C)c1ccccc1)[C@H](C)c1ccccc1)[C@@H](C)c1ccccc1)[C@H](C)c1ccccc1 (stereo in doubt) | 8 | 1 | 50 | 50 | 8 | 1 | 50 | 50 | > 100 µM | > 100 µM | > 100 µM | 2 µM (≈ 2.74 µg/mL)
